This is an account of results in ChEMBL document CHEMBL1157465, “Design, synthesis, and biological evaluation of novel 3-aryl-4-(1H-indole-3yl)-1,5-dihydro-2H-pyrrole-2-ones as vascular endothelial growth factor receptor (VEGF-R) inhibitors” (J Med Chem, 2008).

The target in experiment [1] is Platelet-derived growth factor receptor beta (Homo sapiens, UniProt P09619). Description: Inhibition of human recombinant PDGFRbeta.
Experiment [2] deals with Cyclin-dependent kinase 2 (Homo sapiens, UniProt P24941). The experiment is described as follows: Inhibition of human recombinant CDK2/cyclin A. A digest of the protocol:
(§1)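 Human kinases expressed in Sf9 cells by baculovirus as GST or His fusions and affinity purified. Radiometric 33PanQinase assay: 60 mM HEPES-NaOH pH 7.5, 3 mM MgCl2, 3 mM MnCl2, 3 µM orthovanadate, 1.2 mM DTT, 1 µM [γ-33P]ATP, 50-400 ng enzyme, 1% DMSO; 30 °C, 80 min. Substrates: B-Raf-VE, MEK1 KM; CDK2/CycA, histone H1; CK2-A1, casein; COT, autophosphorylation. IC50 from 10 concentrations; 33Pi incorporation by scintillation.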

Experiment [3] addresses Insulin receptor (Homo sapiens, UniProt P06213). The experiment is described as follows: Inhibition of human recombinant INS-R.
The species named for experiment [4] is Homo sapiens. The experiment is described as follows: Induction of apoptosis in HDMEC assessed as cleaved caspase 3 at 1.3 uM after 24 hrs. The format is functional. A digest of the protocol: (§2)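 HDMEC incubated 24 h with compound. Adherent cells and supernatant harvested together, stained with an antibody to cleaved caspase-3, and analysed by FACS as percent apoptotic cells. Three independent repeats.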

The target in experiment [5] is Mitogen-activated protein kinase kinase kinase 8 (Homo sapiens, UniProt P41279). Description: Inhibition of human recombinant COT. A digest of the protocol: as §1
Experiment [6] is filed under the species Homo sapiens. Description: Antiangiogenic activity in VEGF-induced HLMEC assessed as sprouts per bead at 1.3 uM after 24 hrs by sprouting assay. In kind it is functional. A digest of the protocol:
(§3)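 HLMEC seeded on cytodex-3 microcarrier beads and embedded in 3D fibrinogen gel with 20 ng/mL VEGF plus compound at a final 1.3 or 2.6 µM (from 1 mM DMSO stock). Gel polymerised with 0.65 U/mL thrombin and overlaid with MCDB131, 5% FCS, 5% human serum and 200 U/mL Trasylol. Negative control: gel without growth factors. After 24 h, fixed in 1% PFA; sprouts per 50 beads counted microscopically. Triplicates per condition, n = 9 experiments.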

For experiment [7], the species on record is Homo sapiens. Description: Induction of apoptosis in HDMEC assessed as cleaved caspase 3 at 2.6 uM after 24 hrs. The format is functional. A digest of the protocol:
as §2

For experiment [8], the species on record is Homo sapiens. Description: Antiangiogenic activity in VEGF-induced HLMEC assessed as number of sprouts per bead at 2.6 uM after 24 hrs by sprouting assay. The format is functional. In short, it runs like this:
as §3

The target in experiment [9] is Hepatocyte growth factor receptor (Homo sapiens, UniProt P08581). Description: Inhibition of human recombinant MET.
The target of experiment [10] is Ephrin type-B receptor 4 (Homo sapiens, UniProt P54760). Description: Inhibition of human recombinant EPHB4. A digest of the protocol: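 Recombinant human tyrosine kinases (EPHB4, TIE2, VEGF-R2, VEGF-R3), expressed in Sf9 insect cells as GST- or His-fusions, with poly(Glu,Tyr) 4:1 as substrate. Conditions: 1 µM [γ-33P]ATP, pH 7.5 HEPES buffer with Mg/Mn, DTT and vanadate, 30 °C for 80 min, 1% DMSO. Ten concentrations were tested and IC50 came from scintillation counting of incorporated 33P.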

Experiment [11] concerns the target Receptor tyrosine-protein kinase erbB-2 (Homo sapiens, UniProt P04626). The experiment is described as follows: Inhibition of human recombinant ERBB2. In short, it runs like this:
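Human kinases expressed in Sf9 cells via baculovirus as GST or His fusions and affinity purified. 33PanQinase assay in 60 mM HEPES-NaOH pH 7.5, 3 mM MgCl2, 3 mM MnCl2, 3 µM orthovanadate, 1.2 mM DTT, 1 µM [γ-33P]ATP, 1% DMSO; 30 °C, 80 min. Substrates: poly(Glu,Tyr) 4:1 for ERBB2, IGF1-R and SRC; poly(Ala,Glu,Lys,Tyr) 6:2:5:1 for FLT3. IC50 from 10 concentrations by scintillation counting.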

Chain of Insulin receptor (P06213 28-758 limits assumed): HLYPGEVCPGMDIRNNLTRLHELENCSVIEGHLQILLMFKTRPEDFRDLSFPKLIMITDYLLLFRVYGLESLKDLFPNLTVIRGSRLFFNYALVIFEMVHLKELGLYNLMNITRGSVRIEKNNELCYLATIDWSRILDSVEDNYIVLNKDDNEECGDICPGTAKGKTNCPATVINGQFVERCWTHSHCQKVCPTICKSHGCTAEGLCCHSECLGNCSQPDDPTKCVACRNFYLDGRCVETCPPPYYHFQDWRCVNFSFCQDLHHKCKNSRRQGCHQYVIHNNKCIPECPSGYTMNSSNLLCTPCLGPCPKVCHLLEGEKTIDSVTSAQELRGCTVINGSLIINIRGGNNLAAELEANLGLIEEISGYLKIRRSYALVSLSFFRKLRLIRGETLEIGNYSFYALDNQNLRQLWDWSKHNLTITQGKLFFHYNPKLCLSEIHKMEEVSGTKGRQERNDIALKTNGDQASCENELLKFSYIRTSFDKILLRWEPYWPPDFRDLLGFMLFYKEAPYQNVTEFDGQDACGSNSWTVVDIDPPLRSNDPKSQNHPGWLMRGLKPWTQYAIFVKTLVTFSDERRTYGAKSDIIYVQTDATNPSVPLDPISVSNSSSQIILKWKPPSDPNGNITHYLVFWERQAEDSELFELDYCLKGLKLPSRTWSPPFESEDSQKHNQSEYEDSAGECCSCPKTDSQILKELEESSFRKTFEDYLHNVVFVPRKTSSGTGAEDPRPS
Chain of Insulin receptor (P06213 763-1382 limits assumed): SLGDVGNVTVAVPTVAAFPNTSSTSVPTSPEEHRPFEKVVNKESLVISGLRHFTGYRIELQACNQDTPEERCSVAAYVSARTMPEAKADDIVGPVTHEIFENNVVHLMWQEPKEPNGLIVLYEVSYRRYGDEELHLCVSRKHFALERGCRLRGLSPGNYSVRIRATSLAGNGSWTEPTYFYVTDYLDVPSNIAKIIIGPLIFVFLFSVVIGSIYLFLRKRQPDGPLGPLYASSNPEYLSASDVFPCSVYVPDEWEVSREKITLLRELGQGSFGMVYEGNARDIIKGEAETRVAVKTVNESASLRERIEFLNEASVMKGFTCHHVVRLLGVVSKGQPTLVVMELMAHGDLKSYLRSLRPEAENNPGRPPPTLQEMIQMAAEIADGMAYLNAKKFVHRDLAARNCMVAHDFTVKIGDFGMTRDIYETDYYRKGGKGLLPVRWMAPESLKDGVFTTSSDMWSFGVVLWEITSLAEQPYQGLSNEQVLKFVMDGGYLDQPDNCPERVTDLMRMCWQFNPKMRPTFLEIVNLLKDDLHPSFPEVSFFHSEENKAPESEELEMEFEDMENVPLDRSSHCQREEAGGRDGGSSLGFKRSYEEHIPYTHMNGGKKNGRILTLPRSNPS
Chain of Mitogen-activated protein kinase kinase kinase 8 (P41279 whole entry): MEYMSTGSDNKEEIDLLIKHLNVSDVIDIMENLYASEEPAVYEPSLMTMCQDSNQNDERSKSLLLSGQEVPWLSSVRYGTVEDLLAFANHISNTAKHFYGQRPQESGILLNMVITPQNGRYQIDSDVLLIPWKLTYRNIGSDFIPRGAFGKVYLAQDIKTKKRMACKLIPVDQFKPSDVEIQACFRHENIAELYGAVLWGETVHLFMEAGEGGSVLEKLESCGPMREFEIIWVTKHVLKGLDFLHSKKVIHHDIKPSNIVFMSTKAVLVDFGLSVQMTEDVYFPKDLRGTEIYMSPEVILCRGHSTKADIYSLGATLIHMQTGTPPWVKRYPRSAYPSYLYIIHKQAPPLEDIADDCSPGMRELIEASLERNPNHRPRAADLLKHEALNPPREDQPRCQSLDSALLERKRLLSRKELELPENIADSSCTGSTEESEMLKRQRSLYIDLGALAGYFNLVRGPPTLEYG
Chain of Platelet-derived growth factor receptor beta (P09619 whole entry): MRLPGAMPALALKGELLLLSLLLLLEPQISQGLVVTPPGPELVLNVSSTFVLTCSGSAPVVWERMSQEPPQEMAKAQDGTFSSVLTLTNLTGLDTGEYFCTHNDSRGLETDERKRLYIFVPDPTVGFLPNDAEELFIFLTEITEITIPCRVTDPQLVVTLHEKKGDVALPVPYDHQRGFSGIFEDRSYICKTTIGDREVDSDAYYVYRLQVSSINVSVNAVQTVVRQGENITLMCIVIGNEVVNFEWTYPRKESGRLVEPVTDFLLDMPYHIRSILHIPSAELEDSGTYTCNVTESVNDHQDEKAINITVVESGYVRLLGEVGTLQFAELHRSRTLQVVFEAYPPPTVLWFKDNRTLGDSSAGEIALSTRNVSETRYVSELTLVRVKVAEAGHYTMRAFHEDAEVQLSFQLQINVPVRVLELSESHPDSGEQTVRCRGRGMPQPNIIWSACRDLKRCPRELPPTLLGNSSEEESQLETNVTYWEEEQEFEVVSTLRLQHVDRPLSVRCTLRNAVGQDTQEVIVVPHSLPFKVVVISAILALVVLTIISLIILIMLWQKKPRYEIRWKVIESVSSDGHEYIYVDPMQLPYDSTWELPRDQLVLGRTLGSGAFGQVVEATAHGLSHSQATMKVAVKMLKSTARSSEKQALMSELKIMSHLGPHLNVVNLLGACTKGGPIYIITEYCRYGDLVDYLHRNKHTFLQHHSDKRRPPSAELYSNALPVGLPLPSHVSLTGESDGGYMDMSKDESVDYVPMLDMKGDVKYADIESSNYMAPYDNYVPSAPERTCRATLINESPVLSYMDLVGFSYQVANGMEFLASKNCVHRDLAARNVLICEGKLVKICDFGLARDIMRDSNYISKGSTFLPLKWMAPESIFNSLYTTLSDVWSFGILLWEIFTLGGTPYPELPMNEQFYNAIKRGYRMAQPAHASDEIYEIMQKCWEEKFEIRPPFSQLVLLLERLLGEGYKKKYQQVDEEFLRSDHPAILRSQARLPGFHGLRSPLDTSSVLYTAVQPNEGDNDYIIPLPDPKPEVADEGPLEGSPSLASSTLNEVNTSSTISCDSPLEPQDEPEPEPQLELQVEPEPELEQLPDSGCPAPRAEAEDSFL
Chain of Ephrin type-B receptor 4 (P54760 whole entry, the tested form may be a part): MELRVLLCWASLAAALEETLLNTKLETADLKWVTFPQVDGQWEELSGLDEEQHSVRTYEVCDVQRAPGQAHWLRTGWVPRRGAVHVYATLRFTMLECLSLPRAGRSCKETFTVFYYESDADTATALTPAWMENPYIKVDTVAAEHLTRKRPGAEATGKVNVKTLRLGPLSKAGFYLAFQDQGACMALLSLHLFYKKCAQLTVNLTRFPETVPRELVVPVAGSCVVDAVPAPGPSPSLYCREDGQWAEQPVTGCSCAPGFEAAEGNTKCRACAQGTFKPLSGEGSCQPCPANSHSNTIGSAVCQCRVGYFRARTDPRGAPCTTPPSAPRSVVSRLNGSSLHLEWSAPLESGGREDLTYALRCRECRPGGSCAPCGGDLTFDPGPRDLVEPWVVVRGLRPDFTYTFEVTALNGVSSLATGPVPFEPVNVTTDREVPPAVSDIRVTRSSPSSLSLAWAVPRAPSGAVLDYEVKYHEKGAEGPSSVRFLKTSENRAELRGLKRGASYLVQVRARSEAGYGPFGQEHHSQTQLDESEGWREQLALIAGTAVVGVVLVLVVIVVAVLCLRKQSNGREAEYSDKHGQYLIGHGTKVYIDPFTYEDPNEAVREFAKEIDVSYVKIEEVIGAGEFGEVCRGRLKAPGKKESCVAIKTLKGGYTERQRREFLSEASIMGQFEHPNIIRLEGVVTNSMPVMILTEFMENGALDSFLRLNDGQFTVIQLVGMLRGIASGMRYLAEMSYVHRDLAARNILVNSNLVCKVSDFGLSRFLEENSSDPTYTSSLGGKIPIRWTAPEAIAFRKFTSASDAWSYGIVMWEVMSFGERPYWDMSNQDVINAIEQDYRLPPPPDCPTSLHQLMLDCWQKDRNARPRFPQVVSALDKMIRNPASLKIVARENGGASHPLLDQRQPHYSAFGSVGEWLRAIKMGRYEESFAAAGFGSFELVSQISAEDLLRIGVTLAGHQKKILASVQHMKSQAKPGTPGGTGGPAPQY

As for `COc1cc(C2=C(c3cn(CC(O)CO)c4ccccc34)CNC2=O)cc(OC)c1OC` (configuration not stated), in [1], the IC50 worked out at 40 µM.

For `COc1cc(C2=C(c3cn(C)c4ccccc34)C(=O)NC2)cc(OC)c1OC`, the IC50 in experiment [2] is 42 µM; in experiment [3] it was 47 µM.

Take `COc1cc(C2=C(c3c[nH]c4ccccc34)CNC2=O)cc(OC)c1OC`: the figures for the Activity in experiment [4], in experiment [7] and in experiment [8] were 25%, 42.1% and 0.27, respectively. Further, in experiment [5], the IC50 is 32 µM. For the same compound, the inhibition in [6] was determined as 88%.

`COc1cc(C2=C(c3c[nH]c4ccccc34)C(=O)NC2)cc(OC)c1OC`: in experiment [6], the inhibition is 34%. Further, in [8], the Activity is 2.56.

In the case of `COc1cc(C2=C(c3cn(COC(C)(C)C)c4ccccc34)CNC2=O)cc(OC)c1OC`, the IC50 in experiment [2] turned out to be 23 µM; in experiment [9] it was 29 µM; in experiment [5], 9.6 µM; in experiment [3] it was 27 µM; in experiment [10], 20 µM; in experiment [1], 38 µM. Also, in experiment [11], the IC50 worked out at 25 µM.
